Results gathered from unrelated publications.
Protocols differ between the studies behind these lines.
Target: Tyrosine-protein kinase TXK (TXK, Homo sapiens, UniProt P42681)
Sequence (P42681 1-527, as in one of the studies): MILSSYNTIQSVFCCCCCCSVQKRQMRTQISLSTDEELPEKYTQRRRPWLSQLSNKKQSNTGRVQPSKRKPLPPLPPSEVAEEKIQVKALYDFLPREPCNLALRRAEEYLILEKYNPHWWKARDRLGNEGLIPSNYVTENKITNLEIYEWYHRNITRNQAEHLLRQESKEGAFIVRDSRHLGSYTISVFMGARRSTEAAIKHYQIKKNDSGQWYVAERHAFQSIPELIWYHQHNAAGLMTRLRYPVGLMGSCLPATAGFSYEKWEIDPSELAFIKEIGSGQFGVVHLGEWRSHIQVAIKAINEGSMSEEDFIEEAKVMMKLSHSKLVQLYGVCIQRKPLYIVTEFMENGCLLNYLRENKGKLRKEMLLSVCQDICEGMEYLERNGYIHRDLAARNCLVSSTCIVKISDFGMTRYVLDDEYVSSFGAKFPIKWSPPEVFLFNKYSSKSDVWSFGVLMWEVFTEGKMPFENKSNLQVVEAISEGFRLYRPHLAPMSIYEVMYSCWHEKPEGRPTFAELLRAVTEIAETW

Structure (SMILES)	assay	setting	quantity	result
COc1cc(Nc2ncc(F)c(Nc3ccc4c(n3)NC(=O)C(C)(C)O4)n2)cc(OC)c1OC	binding	10 µM	inhibition	90%
N#CC1(c2ccccn2)CCN(Cc2cc(C(=O)O)c(=O)n3ccccc23)CC1	binding, competition with immobilised ligand	1 µM	remaining binding	100%
COc1ncccc1-c1cnn2ccc(N3CCN(C(=O)OC(C)C)CC3)nc12	binding, competition with immobilised ligand	1 µM	remaining binding	74%
Cn1cncc1[C@](O)(COc1ccc(C#N)cc1-c1ccc(OC(F)(F)F)cc1)c1ccc(C#N)cc1	binding, competition with immobilised ligand	1 µM	remaining binding	87%
CC(C)(C)c1cc(C=C(C#N)C#N)cc(Br)c1O	enzyme activity, inhibitor	0.5 µM	remaining activity	108%
Cc1nn(C)cc1-c1nc2c(N3CCN(Cc4ccc(Cl)cc4)CC3)c(Cl)cnc2[nH]1	binding, competition with immobilised ligand	1 µM	remaining binding	100%
O=c1[nH]c2ccccc2n1C1CCN(Cc2ccc(-c3[nH]c4cc5ncnc5cc4nc3-c3ccccc3)cc2)CC1	enzyme activity	0.5 µM	remaining activity	104%
Nc1ncc(-c2nc(N3CCOCC3)nc(N3CCOCC3)n2)c(C(F)F)n1	binding, competition with immobilised ligand	10 µM	remaining binding	56%
